Laboratory results taken from ChEMBL document CHEMBL3872218, “Synthesis and T-type calcium channel-blocking effects of aryl(1,5-disubstituted-pyrazol-3-yl)methyl sulfonamides for neuropathic pain treatment” (Eur J Med Chem, 2016).

Assays:
[1] = target: Voltage-dependent T-type calcium channel subunit alpha-1H (Homo sapiens, UniProt O95180); assay: Inhibition of Cav3.2 alpha1H (unknown origin) expressed in HEK293 cells assessed as decrease in KCl-induced depolarization mediated intracellular Ca2+ level at 10 uM by fluo3/AM based high throughput screening assay relative to control; format: cell-based
Chain of Voltage-dependent T-type calcium channel subunit alpha-1H (O95180 whole entry): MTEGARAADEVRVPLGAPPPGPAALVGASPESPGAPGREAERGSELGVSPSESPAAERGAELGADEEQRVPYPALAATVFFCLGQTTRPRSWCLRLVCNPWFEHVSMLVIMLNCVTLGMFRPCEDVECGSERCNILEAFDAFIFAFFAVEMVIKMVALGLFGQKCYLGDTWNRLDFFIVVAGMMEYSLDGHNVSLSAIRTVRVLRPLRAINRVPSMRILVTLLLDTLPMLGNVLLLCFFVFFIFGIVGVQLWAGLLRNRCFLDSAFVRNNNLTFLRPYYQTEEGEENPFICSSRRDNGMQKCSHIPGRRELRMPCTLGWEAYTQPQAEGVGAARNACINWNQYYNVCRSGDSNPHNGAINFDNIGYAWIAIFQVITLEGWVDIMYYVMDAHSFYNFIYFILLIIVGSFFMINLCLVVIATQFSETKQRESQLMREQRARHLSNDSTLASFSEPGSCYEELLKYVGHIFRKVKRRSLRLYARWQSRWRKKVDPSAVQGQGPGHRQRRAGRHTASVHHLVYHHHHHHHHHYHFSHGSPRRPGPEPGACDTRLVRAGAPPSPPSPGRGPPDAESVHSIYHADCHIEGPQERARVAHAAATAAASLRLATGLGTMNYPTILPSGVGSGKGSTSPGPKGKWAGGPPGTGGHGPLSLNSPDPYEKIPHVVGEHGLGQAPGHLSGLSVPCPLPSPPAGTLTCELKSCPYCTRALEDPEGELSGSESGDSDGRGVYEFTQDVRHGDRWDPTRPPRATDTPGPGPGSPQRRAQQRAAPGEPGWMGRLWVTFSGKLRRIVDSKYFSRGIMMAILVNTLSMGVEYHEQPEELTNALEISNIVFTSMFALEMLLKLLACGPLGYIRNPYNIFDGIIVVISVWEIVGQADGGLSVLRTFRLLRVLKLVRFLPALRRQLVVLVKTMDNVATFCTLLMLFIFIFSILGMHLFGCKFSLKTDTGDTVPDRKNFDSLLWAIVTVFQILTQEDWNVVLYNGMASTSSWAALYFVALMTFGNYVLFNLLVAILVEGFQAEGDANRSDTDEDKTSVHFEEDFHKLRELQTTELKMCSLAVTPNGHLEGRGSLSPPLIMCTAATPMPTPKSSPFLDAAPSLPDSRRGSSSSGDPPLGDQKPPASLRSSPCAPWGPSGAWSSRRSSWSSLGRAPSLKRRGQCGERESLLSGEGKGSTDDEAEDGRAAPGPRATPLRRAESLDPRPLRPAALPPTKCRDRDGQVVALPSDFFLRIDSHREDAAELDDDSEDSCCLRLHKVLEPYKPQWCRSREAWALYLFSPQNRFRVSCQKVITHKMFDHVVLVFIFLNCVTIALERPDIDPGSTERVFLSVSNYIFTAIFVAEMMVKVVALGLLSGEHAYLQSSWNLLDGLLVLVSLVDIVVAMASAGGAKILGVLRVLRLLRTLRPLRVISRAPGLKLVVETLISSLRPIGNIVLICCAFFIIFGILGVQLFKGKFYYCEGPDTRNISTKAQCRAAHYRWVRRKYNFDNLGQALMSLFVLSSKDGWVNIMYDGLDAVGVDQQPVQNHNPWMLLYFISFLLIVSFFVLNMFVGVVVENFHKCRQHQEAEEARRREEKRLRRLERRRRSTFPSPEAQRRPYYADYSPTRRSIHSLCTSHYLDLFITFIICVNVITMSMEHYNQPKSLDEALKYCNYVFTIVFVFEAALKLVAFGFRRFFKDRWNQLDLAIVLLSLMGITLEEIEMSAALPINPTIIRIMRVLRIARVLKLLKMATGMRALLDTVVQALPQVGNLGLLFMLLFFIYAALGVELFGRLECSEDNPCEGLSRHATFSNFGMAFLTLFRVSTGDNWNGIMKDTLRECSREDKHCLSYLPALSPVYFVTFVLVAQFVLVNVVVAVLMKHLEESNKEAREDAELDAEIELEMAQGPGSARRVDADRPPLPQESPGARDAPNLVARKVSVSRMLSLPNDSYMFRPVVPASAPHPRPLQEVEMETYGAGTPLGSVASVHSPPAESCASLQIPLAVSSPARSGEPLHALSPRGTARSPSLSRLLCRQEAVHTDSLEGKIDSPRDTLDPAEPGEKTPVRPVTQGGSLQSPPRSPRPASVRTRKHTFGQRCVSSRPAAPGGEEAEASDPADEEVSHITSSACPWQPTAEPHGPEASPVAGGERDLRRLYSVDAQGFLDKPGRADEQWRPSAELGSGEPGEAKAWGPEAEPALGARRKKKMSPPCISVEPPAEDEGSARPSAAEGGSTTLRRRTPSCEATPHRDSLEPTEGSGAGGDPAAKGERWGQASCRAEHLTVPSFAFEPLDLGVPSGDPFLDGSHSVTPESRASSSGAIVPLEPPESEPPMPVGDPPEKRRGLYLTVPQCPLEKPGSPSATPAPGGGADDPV
Summary of the method: (§1)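 HEK293 cells stably expressing Cav3.1 or Cav3.2 plated at 4 × 10⁴ cells/well and used the next day. Loaded 60 min at room temperature with […] fluo3/AM plus 0.001% Pluronic F-127 in HEPES-buffered saline (1.8 mM CaCl₂, pH 7.4). Ca²⁺ fluorescence read on FDSS6000 as % inhibition, compound at […].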

[2] = target: Voltage-dependent T-type calcium channel subunit alpha-1G (Homo sapiens, UniProt O43497); assay: Inhibition of Cav3.1 alpha1G (unknown origin) expressed in HEK293 cells assessed as decrease in KCl-induced depolarization mediated intracellular Ca2+ level at 10 uM by fluo3/AM based high throughput screening assay relative to control; format: cell-based; summary of the method: as §1
Chain of Voltage-dependent T-type calcium channel subunit alpha-1G (O43497 whole entry): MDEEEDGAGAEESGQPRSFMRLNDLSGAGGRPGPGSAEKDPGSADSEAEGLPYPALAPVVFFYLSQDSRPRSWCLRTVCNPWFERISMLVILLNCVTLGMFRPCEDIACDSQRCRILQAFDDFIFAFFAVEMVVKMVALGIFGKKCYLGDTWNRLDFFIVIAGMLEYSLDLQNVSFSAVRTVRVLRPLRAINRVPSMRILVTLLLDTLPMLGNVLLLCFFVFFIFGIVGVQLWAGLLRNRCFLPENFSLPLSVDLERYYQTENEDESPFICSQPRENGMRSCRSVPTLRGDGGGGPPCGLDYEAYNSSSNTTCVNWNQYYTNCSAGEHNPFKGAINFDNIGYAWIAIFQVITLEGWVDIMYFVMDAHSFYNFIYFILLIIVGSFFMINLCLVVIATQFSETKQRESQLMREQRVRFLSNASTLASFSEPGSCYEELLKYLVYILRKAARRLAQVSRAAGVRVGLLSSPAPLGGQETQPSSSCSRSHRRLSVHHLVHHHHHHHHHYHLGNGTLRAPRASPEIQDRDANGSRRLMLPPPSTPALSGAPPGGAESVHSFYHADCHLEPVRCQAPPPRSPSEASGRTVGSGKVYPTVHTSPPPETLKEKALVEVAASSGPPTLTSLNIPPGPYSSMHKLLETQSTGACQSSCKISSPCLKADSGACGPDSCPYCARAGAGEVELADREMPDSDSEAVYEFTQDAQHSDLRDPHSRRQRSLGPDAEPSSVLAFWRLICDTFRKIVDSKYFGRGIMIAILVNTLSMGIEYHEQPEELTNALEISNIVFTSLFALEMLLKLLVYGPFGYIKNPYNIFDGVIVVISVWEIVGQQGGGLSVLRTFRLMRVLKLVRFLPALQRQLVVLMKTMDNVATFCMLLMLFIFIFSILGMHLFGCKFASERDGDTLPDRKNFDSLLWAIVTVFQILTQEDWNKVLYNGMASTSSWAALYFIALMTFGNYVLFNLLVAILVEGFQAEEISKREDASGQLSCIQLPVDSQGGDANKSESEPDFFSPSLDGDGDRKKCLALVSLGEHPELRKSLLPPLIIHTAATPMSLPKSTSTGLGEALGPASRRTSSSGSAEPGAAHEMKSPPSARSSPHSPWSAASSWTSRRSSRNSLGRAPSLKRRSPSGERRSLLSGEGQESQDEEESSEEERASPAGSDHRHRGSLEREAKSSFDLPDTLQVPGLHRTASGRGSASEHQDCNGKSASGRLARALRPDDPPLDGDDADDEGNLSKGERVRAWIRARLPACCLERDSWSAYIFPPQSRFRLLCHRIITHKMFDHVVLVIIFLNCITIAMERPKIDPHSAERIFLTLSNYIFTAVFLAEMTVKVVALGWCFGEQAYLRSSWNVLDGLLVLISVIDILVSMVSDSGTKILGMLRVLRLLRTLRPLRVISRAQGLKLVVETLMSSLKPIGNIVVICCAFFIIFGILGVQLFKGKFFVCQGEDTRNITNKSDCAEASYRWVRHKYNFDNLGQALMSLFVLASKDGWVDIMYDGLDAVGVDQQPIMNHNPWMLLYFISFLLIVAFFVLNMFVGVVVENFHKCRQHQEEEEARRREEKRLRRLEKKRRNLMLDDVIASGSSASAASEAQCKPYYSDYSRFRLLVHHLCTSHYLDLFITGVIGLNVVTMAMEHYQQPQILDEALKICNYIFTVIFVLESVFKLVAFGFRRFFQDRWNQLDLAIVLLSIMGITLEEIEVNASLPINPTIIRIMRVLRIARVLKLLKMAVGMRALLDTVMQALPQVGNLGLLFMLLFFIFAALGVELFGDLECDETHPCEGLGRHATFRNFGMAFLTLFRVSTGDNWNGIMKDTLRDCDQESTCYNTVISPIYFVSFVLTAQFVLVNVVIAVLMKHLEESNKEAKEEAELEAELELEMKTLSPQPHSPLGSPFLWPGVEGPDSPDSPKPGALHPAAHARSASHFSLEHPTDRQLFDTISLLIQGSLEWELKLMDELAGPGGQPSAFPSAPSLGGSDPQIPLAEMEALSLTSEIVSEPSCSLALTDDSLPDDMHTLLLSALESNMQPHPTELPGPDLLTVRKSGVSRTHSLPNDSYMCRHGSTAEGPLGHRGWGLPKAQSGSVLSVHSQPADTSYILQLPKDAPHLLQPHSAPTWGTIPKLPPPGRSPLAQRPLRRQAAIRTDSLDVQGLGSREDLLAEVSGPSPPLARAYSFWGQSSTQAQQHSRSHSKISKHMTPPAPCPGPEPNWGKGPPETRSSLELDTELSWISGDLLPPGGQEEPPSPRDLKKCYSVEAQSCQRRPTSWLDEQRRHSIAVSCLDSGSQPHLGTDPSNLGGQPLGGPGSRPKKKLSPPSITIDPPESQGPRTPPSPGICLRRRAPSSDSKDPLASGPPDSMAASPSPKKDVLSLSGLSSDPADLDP

[3] = species: Rattus norvegicus; assay: Inhibition of voltage dependent T-type Ca2+ channel in Wistar rat cerebral cortex assessed as reduction in transient inward Ca2+ current at -60 mV holding potential at 500 uM by whole-cell patch clamp method relative to control
[4] = test system: N1E-115; assay: Inhibition of voltage dependent T-type Ca2+ channel in mouse N1E-115 cells assessed as reduction in transient inward Ca2+ current at 50 uM by whole-cell patch clamp method relative to control; format: cell-based

Structure (SMILES)	inhibition [1] [%]	inhibition [2] [%]	inhibition [3] [%]	inhibition [4] [%]
CC(C)Cc1cc(CNS(=O)(=O)c2cccc(I)c2)nn1-c1ccccc1	44.9	46.4	–	–
NS(=O)(=O)Cc1noc2ccccc12	–	–	60	40
CC(C)Cc1cc(CNS(=O)(=O)Cc2cccc3ccccc23)nn1-c1ccccc1	6.66	7.09	–	–
CC(C)(C)n1nc(CNS(=O)(=O)c2ccccc2)cc1-c1cccc(F)c1	53.5	51.5	–	–
Cc1ccc(S(=O)(=O)NCc2cc(CC(C)C)n(-c3ccccc3)n2)cc1	62.2	57.3	–	–
Cc1ccc(F)c(S(=O)(=O)NCc2cc(CC(C)C)n(-c3ccccc3)n2)c1	70	54.9	–	–
CC(C)(C)n1nc(CNS(=O)(=O)c2ccccc2)cc1-c1ccccc1	10.4	55.5	–	–
CC(C)Cc1cc(CNS(=O)(=O)c2ccc(C(C)(C)C)cc2)nn1-c1ccccc1	33.4	46.9	–	–
CC(C)Cc1cc(CNS(=O)(=O)c2cccc3cccnc23)nn1-c1ccccc1	61.4	29.8	–	–
